Like-named read-outs stand apart in the source and are kept apart here. Blank lines part the entries; values can stand above or below the compound they belong to.
Assays:
P-gp = P-gp (Homo sapiens, UniProt P08183); test: Inhibitor screening of [3H]digoxin accumulation in HEK293 cells expressing P-gp; format: cell-based
In short: (§1)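 HEK293 lines overexpressing the named transporter were grown in DMEM with 10% FBS, 1% penicillin/streptomycin and line-specific selection antibiotics, at 37°C, humidified, 5% CO₂. Cell-based uptake assays measured inhibition of transporter activity.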

OATP1B1 [1] = molecular target: T1, OATP1B1 (Homo sapiens, UniProt Q9Y6L6); format: cell-based; details: HEK293 OATP1B1 cells
T1 sequence (Q9Y6L6 1-691): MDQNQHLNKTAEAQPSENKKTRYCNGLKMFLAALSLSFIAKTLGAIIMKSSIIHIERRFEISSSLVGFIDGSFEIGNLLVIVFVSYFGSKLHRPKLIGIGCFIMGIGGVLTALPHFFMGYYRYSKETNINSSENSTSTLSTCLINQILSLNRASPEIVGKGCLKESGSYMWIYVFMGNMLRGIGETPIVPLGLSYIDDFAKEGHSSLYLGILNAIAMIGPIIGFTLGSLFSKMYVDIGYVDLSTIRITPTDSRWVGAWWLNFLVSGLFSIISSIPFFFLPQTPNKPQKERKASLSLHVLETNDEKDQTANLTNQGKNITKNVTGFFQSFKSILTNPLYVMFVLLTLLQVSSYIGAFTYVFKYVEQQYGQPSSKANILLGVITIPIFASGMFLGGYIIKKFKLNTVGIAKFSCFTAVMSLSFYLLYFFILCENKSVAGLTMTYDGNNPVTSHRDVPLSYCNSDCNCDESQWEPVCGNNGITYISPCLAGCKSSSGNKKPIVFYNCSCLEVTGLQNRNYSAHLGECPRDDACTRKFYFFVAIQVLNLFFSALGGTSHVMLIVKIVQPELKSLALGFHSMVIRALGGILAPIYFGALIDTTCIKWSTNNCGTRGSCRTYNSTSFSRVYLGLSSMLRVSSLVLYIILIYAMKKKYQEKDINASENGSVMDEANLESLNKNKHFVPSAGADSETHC
In short: (§2)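 Transporter-overexpressing HEK293 cells were cultured in DMEM with 10% FBS, 1% penicillin/streptomycin and selection antibiotics at 37°C, 5% CO₂. Test compounds were screened at 10 μM and 30 μM, and uptake was quantified as normalised peak areas. For OATP1B1/1B3, uptake was compared with empty-vector cells, and for OATP1B1 also with cells treated with the inhibitor cyclosporine A.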

ABCG2 p.Q141K variant = format: in vivo, human; details: two p.Q141K (CA) vs nine REF (CC) individuals; T = 0 h
In short: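 Open-label fixed-sequence crossover in 11 healthy non-smoking adults aged 18–64. Single oral rosuvastatin 10 mg given after an overnight fast, with fasting continued 4 h. Heparinised venous plasma was stored at −70°C and analysed by LC–MS. ABCG2 c.421C>A was genotyped blind by PCR and Sanger sequencing. Nine CC and two CA subjects were compared at T = 0 h and by noncompartmental PK, using log-transformed geometric means and unpaired t-tests.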

[2] = format: in vivo, human; details: for AUC(0-t): geometric mean (90% CI)
OATP1B3 [3] = molecular target: T2, OATP1B3 (Homo sapiens, UniProt Q9NPD5); test: Substrate screening in HEK293 cells expressing OATP1B3; format: cell-based
T2 sequence (Q9NPD5 1-702): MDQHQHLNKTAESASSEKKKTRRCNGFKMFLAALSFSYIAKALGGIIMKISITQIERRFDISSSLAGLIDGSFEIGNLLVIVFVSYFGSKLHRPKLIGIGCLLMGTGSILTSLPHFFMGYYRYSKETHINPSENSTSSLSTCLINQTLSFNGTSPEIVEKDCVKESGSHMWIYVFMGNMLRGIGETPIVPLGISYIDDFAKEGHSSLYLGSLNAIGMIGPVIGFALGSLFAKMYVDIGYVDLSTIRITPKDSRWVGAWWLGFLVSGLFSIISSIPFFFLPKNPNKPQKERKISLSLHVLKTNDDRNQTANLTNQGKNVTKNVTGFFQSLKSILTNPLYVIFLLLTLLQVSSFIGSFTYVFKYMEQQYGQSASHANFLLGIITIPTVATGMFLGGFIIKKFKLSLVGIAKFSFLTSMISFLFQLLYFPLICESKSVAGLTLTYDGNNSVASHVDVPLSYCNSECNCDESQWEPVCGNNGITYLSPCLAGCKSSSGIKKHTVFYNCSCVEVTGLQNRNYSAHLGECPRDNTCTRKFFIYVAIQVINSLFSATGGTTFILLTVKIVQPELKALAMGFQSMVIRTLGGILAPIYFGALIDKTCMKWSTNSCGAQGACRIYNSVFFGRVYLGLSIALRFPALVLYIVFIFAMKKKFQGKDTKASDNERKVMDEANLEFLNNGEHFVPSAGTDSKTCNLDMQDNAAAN
In short: as §2

BCRP [4] = molecular target: T3, BCRP (Homo sapiens, UniProt Q9UNQ0); format: cell-based
T3 sequence (Q9UNQ0 1-655): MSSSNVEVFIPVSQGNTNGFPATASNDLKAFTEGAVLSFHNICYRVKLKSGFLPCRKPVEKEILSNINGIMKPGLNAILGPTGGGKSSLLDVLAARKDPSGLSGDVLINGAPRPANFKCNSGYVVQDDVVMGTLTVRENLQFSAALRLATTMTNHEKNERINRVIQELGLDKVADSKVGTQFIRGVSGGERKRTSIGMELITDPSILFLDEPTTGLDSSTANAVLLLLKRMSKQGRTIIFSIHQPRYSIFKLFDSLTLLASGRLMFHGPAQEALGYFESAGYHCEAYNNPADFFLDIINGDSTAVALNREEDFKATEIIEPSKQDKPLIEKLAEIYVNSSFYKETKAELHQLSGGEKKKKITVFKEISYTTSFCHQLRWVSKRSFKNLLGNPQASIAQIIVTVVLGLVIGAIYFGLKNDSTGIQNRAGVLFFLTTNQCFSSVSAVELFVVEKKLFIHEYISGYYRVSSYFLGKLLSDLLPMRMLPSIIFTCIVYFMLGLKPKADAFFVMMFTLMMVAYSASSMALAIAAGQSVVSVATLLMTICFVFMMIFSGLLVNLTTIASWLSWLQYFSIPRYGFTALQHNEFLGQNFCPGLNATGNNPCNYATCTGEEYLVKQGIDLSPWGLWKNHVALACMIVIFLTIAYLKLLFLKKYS
In short: as §2

RFVT2 = molecular target: T4, RFVT2 (Homo sapiens, UniProt Q9HAB3); format: cell-based
T4 sequence (Q9HAB3 1-445): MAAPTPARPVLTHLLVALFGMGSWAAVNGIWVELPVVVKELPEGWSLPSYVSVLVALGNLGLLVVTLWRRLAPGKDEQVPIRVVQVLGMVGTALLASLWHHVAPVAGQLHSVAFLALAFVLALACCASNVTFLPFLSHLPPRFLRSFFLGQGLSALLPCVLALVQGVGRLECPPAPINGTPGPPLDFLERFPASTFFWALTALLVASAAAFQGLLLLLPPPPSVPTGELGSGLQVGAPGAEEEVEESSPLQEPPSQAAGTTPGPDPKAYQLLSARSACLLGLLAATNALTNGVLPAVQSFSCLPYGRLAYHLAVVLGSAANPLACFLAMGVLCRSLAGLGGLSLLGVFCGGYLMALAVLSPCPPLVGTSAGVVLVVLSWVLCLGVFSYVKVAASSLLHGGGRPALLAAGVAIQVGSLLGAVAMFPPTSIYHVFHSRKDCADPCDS
In short: as §1

OATP1B3 [5] = molecular target: T2, OATP1B3; format: cell-based
In short: as §1

BCRP [6] = molecular target: T3, BCRP; format: biochemical
OATP1B1 [7] = molecular target: T1, OATP1B1; format: cell-based
In short: as §1

hepatic BCRP = details: intravenous ceftriaxone as model; cited from earlier work
RFVT1 = molecular target: T5, RFVT1 (Homo sapiens, UniProt Q9NWF4); format: cell-based
T5 sequence (Q9NWF4 1-448): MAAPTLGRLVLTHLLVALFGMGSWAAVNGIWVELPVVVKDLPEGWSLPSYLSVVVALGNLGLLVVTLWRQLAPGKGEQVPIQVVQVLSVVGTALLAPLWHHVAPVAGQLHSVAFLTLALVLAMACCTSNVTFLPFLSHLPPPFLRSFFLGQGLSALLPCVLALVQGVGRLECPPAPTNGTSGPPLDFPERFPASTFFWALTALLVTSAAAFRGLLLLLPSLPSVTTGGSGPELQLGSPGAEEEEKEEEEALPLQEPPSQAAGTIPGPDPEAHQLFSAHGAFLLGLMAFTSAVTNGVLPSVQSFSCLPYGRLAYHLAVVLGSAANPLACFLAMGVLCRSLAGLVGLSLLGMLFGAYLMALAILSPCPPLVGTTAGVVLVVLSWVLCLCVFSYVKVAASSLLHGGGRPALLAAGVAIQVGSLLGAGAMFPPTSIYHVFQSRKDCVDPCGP
In short: as §1

RFVT3 = molecular target: T6, RFVT3 (Homo sapiens, UniProt Q9NQ40); format: cell-based
T6 sequence (Q9NQ40 1-469): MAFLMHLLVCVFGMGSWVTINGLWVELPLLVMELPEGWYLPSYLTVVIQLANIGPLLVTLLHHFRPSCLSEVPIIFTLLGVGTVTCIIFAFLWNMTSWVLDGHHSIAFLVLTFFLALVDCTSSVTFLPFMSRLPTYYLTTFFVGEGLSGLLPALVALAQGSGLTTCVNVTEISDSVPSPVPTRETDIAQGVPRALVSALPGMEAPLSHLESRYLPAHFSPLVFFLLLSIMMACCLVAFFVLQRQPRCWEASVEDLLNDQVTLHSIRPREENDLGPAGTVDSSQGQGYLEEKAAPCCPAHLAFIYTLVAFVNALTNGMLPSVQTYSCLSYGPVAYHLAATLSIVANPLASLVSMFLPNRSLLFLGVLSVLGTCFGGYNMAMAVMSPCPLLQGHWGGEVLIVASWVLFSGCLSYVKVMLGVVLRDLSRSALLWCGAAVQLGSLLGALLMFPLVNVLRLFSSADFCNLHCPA
In short: as §1

[8] = both, human, plasma, oral, 10 mg

P-gp, sequence (P08183 whole entry): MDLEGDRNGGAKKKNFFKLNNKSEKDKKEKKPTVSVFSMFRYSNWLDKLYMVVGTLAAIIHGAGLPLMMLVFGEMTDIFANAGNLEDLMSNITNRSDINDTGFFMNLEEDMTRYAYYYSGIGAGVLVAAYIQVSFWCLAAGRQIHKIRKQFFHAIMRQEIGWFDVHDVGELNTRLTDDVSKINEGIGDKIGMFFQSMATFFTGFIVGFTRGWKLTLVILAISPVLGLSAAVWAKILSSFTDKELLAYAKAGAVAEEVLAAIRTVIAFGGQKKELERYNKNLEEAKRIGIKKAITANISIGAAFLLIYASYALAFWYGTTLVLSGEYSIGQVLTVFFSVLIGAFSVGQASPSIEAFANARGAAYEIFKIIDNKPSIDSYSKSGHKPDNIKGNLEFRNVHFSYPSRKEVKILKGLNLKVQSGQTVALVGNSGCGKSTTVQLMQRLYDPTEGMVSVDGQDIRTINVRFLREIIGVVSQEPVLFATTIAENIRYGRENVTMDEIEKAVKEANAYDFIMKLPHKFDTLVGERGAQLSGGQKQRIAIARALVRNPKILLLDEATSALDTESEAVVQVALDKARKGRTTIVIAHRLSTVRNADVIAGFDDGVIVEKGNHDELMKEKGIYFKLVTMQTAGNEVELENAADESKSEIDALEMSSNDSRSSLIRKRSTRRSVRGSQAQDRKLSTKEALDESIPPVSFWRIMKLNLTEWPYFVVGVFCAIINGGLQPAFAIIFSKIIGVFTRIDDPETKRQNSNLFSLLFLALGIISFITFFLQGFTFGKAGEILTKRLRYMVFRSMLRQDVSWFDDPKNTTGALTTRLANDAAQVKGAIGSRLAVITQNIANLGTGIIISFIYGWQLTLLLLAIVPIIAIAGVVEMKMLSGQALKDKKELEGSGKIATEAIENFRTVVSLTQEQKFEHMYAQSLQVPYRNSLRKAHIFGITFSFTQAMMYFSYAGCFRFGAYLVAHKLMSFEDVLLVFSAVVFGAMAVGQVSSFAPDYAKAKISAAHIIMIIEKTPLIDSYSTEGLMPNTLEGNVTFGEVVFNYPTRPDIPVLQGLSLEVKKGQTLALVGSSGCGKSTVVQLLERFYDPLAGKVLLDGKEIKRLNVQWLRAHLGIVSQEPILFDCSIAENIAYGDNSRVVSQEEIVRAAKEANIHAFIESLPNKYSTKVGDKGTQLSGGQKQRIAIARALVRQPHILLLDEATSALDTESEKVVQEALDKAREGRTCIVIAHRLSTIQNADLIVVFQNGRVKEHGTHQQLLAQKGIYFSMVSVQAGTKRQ

Effect on intracellular accumulation of P-gp substrate [3H]digoxin (P-gp): did not affect | OATP1B1 substrate classification (OATP1B1 [1]): not substrates | Baseline concentrations, heterozygous p.Q141K vs homozygous reference allele (ABCG2 p.Q141K variant): not statistically significant | AUC0−24, geometric mean ratio (90% CI) of rosuvastatin + eltrombopag arm to rosuvastatin alone arm ([2]; both, human, plasma, oral): 1.03 (0.97–1.10); P = 0.39 | C0 at 0 h ([2]; both, human, plasma, oral): 0.8 ng/mL | Cmax ([2]; both, human, plasma, oral): 0.98 ng/mL | C0 at 0 h [2, 8]: 0.73 ng/mL | Cmax [2, 8]: 1.03 ng/mL | AUC(0-t) ([2]; both, human, plasma, oral, 10 mg, AUC0−4, rosuvastatin alone arm): 3.02 ng·h/mL | AUC(0-t) ([2]; both, human, plasma, oral, 10 mg, AUC0−24, rosuvastatin alone arm): 18.6 ng·h/mL | AUC(0-t) ([2]; both, human, plasma, oral, AUC0−4, rosuvastatin + eltrombopag arm): 2.97 ng·h/mL | AUC(0-t) ([2]; both, human, plasma, oral, AUC0−24, rosuvastatin + eltrombopag arm): 19.2 ng·h/mL | Effect of eltrombopag administration on plasma concentrations (in words) ([2]; eltrombopag 75 mg daily for 5 days): did not lead to corresponding increases | AUC0−4, geometric mean ratio (90% CI) of rosuvastatin + eltrombopag arm to rosuvastatin alone arm ([2]; human, in vivo): 0.98 (0.93–1.04); P = 0.72 | C0, geometric mean ratio (90% CI) of rosuvastatin + eltrombopag arm to rosuvastatin alone arm ([2]; human, in vivo): 1.10 (1.00–1.21); P = 0.07 | Cmax, geometric mean ratio (90% CI) of rosuvastatin + eltrombopag arm to rosuvastatin alone arm ([2]; human, in vivo): 0.95 (0.85–1.06); P = 0.49 | Food effects, fasted (AUC0−4) vs fed (AUC4−8) ([2]; human, in vivo): No food effects | OATP1B3 substrate classification (OATP1B3 [3]): not substrates | Uptake in BCRP-expressing HEK293 cells compared to same cell line with Ko143 (BCRP [4]; 10 μM and 30 μM, 30 min): significantly reduced | BCRP substrate classification (BCRP [4]; HEK293 BCRP cells): BCRP substrates
SMILES: O=C(O)c1c(O)c(Cl)cc(Cl)c1O [DCDBA, 3,5‐dichloro‐2,6‐dihydroxybenzoic acid]

IC50 (RFVT2): 28.2 ± 15.7 µM | IC50 (OATP1B3 [5]): 4 ± 3.1 µM | IC50 (BCRP [6]): 4.9 ± 0.6 µM | IC50 (OATP1B1 [7]): 1.4 ± 1.2 µM | IC50 (RFVT1): 44.7 ± 18.3 µM | IC50 (RFVT3): 26.3 ± 34 µM
SMILES: CC1=NN(c2ccc(C)c(C)c2)C(=O)/C1=N\Nc1cccc(-c2cccc(C(=O)O)c2)c1O [Eltrombopag]
Inhibition of hepatic BCRP (hepatic BCRP): does not inhibit
